How the values were obtained:
[1] = Displacement of [3H]prazosin from alpha-1-adrenoceptor in Wistar rat cerebral cortex membrane; assay type: tissue-based
Method in brief: (§1)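 Rat brain homogenised in ice-cold 50 mM Tris–HCl pH 7.6, centrifuged twice at 20,000g for 20 min at 0–4 °C. Membranes incubated with [3H]prazosin 0.2 nM (α1) or [3H]clonidine 2 nM (α2) and 7–8 test concentrations (10^-11–10^-4 M). Filter-bound radioactivity counted by liquid scintillation; duplicates; curve-fitted, Ki by Cheng–Prusoff.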

[2] = species: Rattus norvegicus; test: Selectivity of Ki for alpha-2-adrenoceptor to Ki for alpha-1-adrenoceptor in Wistar rat cerebral cortex membrane; assay type: tissue-based
[3] = Displacement of [3H]clonidine from alpha-2-adrenoceptor in Wistar rat cerebral cortex membrane; assay type: tissue-based; method in brief: as §1
[4] = Antagonist activity at alpha-1-adrenoceptor in Wistar rat thoracic aorta assessed as inhibition of phenylephrine-induced contraction; assay type: functional, tissue-based
Method in brief: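 Male Wistar rats (200–350 g), thiopental 75 mg/kg ip; endothelium-denuded thoracic aorta rings (~4 mm) in Krebs–Henseleit, 37 °C, pH 7.4, O2/CO2 19:1. Cumulative phenylephrine curves (3·10^-9–3·10^-6 M) before and after 20 min with one of 3–4 antagonist concentrations per ring; 60 min recovery between curves.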

Compound	Ki [1]	also measured
CCOc1ccccc1OCCN1CCN(c2cnn(CCCCCCCN3CCN(c4ccccc4OC(C)C)CC3)c(=O)c2Cl)CC1	0.05 nM	
COC(=O)C(C)N1C(=O)N(CC(O)CN2CCN(c3ccccc3OC)CC2)C(c2ccccc2)(c2ccccc2)C1=O (stereo not given)	104 nM	Ratio Ki [2]: 4.32; Ki [3]: 449 nM; pKb [4]: 7.084
COc1ccccc1OCCN1CCN(c2cnn(CCCCCCCN3CCN(c4ccccc4OC(C)C)CC3)c(=O)c2Cl)CC1	0.05 nM	
COc1cc2nc(N3CCN(C(=O)c4ccco4)CC3)nc(N)c2cc1OC [PRAZOSIN]	0.24 nM	
CCOc1ccccc1N1CCN(CCCCCCn2ncc(N3CCN(CCOc4ccccc4OC)CC3)c(Cl)c2=O)CC1	0.05 nM	
CCOc1ccccc1OCCN1CCN(c2cnn(CCCCN3CCN(c4ccccc4OC(C)C)CC3)c(=O)c2Cl)CC1	0.05 nM	
COc1ccccc1N1CCN(C(C)CN2C(=O)NC3c4ccccc4N(C)C3C2=O)CC1 (stereo not given)	0.1 nM	
CCOc1ccccc1OCCN1CCN(c2cnn(CCCCCN3CCN(c4ccccc4OC(C)C)CC3)c(=O)c2Cl)CC1	0.05 nM	
COc1ccccc1N1CCN(C(C)CN2C(=O)C3Nc4ccccc4C3N(C)C2=O)CC1 (stereo not given)	0.1 nM	
CCOc1ccccc1OCCN1CCN(c2cnn(CCCN3CCN(c4ccccc4OC(C)C)CC3)c(=O)c2Cl)CC1	0.05 nM	
COc1ccccc1N1CCN(C(C)CN2C(=O)NC3c4ccccc4NC3C2=O)CC1 (stereo not given)	0.1 nM	
CCOc1ccccc1OCCN1CCN(c2cnn(CCCCCCN3CCN(c4ccccc4OC(C)C)CC3)c(=O)c2Cl)CC1	0.05 nM	
COc1ccccc1N1CCN(C(C)CCN2C(=O)C3Nc4ccccc4C3N(C)C2=O)CC1 (stereo not given)	0.1 nM	
COc1ccccc1N1CCN(C(C)CCN2C(=O)C3Sc4ccccc4C3N(C)C2=O)CC1 (stereo not given)	0.1 nM	
CCOc1ccccc1OCCN1CCN(c2cnn(CCCCCN3CCN(c4ccccc4OCC)CC3)c(=O)c2Cl)CC1	0.05 nM	
CCOc1ccccc1OCCN1CCN(c2cnn(CCCCCCN3CCN(c4ccccc4OCC)CC3)c(=O)c2Cl)CC1	0.05 nM	
CCOc1ccccc1OCCN1CCN(c2cnn(CCCCN3CCN(c4ccccc4OCC)CC3)c(=O)c2Cl)CC1	0.05 nM	
COc1ccccc1N1CCN(C(C)CN2C(=O)C3Oc4ccccc4C3N(C)C2=O)CC1 (stereo not given)	0.1 nM	

Compound	Ki [1]	also measured
COc1ccccc1N1CCN(C(C)CN2C(=O)C3C(c4ccccc4N3C)N(C)C2=O)CC1 (stereo not given)	0.1 nM	
COc1ccccc1N1CCN(CCCCCCCn2ncc(N3CCN(CC4COc5ccccc5O4)CC3)c(Cl)c2=O)CC1 (stereo not given)	0.05 nM	
COc1ccccc1OCCN1CCN(c2cnn(CCN3CCN(c4ccccc4OC(C)C)CC3)c(=O)c2Cl)CC1	0.05 nM	
COc1ccccc1N1CCN(C(C)CN2C(=O)NC3c4ccccc4SC3C2=O)CC1 (stereo not given)	0.1 nM	
COc1ccccc1N1CCN(C(C)CN2C(=O)NC3c4ccccc4OC3C2=O)CC1 (stereo not given)	0.1 nM	
CCOc1ccccc1OCCN1CCN(c2cnn(CCCCCCCN3CCN(c4ccccc4OCC)CC3)c(=O)c2Cl)CC1	0.05 nM	
CCOc1ccccc1N1CCN(CC(O)CN2C(=O)N(C)C(=O)C2(c2ccccc2)c2ccccc2)CC1 (stereo not given)		Ratio Ki [2]: 4.4; Ki [3]: 535 nM; pKb [4]: 7.022
CCOc1ccccc1OCCN1CCN(c2cnn(CCN3CCN(c4ccccc4OCC)CC3)c(=O)c2Cl)CC1	0.05 nM	
COC(=O)CN1C(=O)N(CC(O)CN2CCN(c3ccccc3OC)CC2)C(c2ccccc2)(c2ccccc2)C1=O (stereo not given)	198 nM	Ratio Ki [2]: 4.04; Ki [3]: 800 nM
COc1ccccc1OCCN1CCN(c2cnn(CCCCCN3CCN(c4ccccc4OC(C)C)CC3)c(=O)c2Cl)CC1	0.05 nM	
COc1ccccc1N1CCN(C(C)CCN2C(=O)C3C(c4ccccc4N3C)N(C)C2=O)CC1 (stereo not given)	0.1 nM	
CCOc1ccccc1OCCN1CCN(c2cnn(CCCN3CCN(c4ccccc4OCC)CC3)c(=O)c2Cl)CC1	0.05 nM	
CCOc1ccccc1N1CCN(CCCCCCCn2ncc(N3CCN(CCOc4ccccc4OC)CC3)c(Cl)c2=O)CC1	0.05 nM	
CCOc1ccccc1OCCN1CCN(c2cnn(CCN3CCN(c4ccccc4OC(C)C)CC3)c(=O)c2Cl)CC1	0.05 nM	
CCOc1ccccc1OCCN1CCN(c2cnn(CCCCCCCN3CCN(c4ccccc4OC)CC3)c(=O)c2Cl)CC1	0.05 nM	
CCOc1ccccc1N1CCN(CCn2ncc(N3CCN(CCOc4ccccc4OC)CC3)c(Cl)c2=O)CC1	0.05 nM	
COc1ccccc1N1CCN(C(C)CN2C(=O)C3Sc4ccccc4C3N(C)C2=O)CC1 (stereo not given)	0.1 nM	
COc1ccccc1OCCN1CCN(c2cnn(CCCCCCN3CCN(c4ccccc4OC(C)C)CC3)c(=O)c2Cl)CC1	0.05 nM	

More lines, main results first:

Ki [1]	Compound	also measured
0.1 nM	COc1ccccc1N1CCN(CCN2C(=O)C3C(c4ccccc4N3C)N(C)C2=O)CC1 (stereo not given)	
0.05 nM	CCOc1ccccc1OCCN1CCN(c2cnn(CCN3CCN(c4ccccc4OC)CC3)c(=O)c2Cl)CC1	
0.05 nM	COc1ccccc1OCCN1CCN(c2cnn(CCCCN3CCN(c4ccccc4OC(C)C)CC3)c(=O)c2Cl)CC1	
0.05 nM	COc1ccccc1OCCN1CCN(c2cnn(CCCCN3CCN(c4ccccc4OC)CC3)c(=O)c2Cl)CC1	
0.2 nM	O=c1ccc(-n2ccnc2)nn1CCCN1CCN(c2ccccc2Cl)CC1	
0.1 nM	COc1ccccc1N1CCN(CCCN2C(=O)C3Oc4ccccc4C3N(C)C2=O)CC1 (stereo not given)	
0.5 nM	COc1ccccc1N1CCN(CCN2C(=O)C3Nc4ccccc4C3N=C2C)CC1 (stereo not given)	
0.2 nM	COc1ccccc1N1CCN(CCCCCCCn2nc(-n3ccc4ccccc43)ccc2=O)CC1	
0.05 nM	CCOc1ccccc1OCCN1CCN(c2cnn(CCCCCN3CCN(c4ccccc4OC)CC3)c(=O)c2Cl)CC1	
0.05 nM	COc1ccccc1OCCN1CCN(c2cnn(CCN3CCN(c4ccccc4OC)CC3)c(=O)c2Cl)CC1	
0.5 nM	COc1ccc(Cl)cc1N1CCN(CCN2C(=O)C3Sc4ccccc4C3N=C2C)CC1 (stereo not given)	
0.05 nM	COc1ccccc1OCCN1CCN(c2cnn(CCCCCCCN3CCN(c4ccccc4OC)CC3)c(=O)c2Cl)CC1	
0.05 nM	CCOc1ccccc1OCCN1CCN(c2cnn(CCCN3CCN(c4ccccc4OC)CC3)c(=O)c2Cl)CC1	
0.1 nM	COc1ccccc1N1CCN(CCN2C(=O)NC3c4ccccc4NC3C2=O)CC1 (stereo not given)	
0.2 nM	COc1ccccc1N1CCN(CCCCCn2nc(-n3ccnc3)ccc2=O)CC1	
0.05 nM	COc1ccccc1OCCN1CCN(c2cnn(CCCN3CCN(c4ccccc4OC(C)C)CC3)c(=O)c2Cl)CC1	
0.1 nM	COc1ccccc1N1CCN(CCCN2C(=O)NC3c4ccccc4NC3C2=O)CC1 (stereo not given)	
0.1 nM	COc1ccccc1N1CCN(CCN2C(=O)NC3c4ccccc4OC3C2=O)CC1 (stereo not given)	
0.05 nM	COc1ccccc1OCCN1CCN(c2cnn(CCCCCN3CCN(c4ccccc4OC)CC3)c(=O)c2Cl)CC1	
0.1 nM	COc1ccccc1N1CCN(C(C)CCN2C(=O)NC3c4ccccc4N(C)C3C2=O)CC1 (stereo not given)	
0.1 nM	COc1ccccc1N1CCN(CCN2C(=O)C3Sc4ccccc4C3N(C)C2=O)CC1 (stereo not given)	
0.1 nM	COc1ccccc1N1CCN(CCCN2C(=O)NC3c4ccccc4SC3C2=O)CC1 (stereo not given)	
0.1 nM	COc1ccccc1N1CCN(CCN2C(=O)NC3c4ccccc4SC3C2=O)CC1 (stereo not given)	
0.5 nM	COc1ccccc1N1CCN(CCN2C(=O)C3Sc4ccccc4C3N=C2C)CC1 (stereo not given)	

Ki [1]	Compound	also measured
0.1 nM	COc1ccccc1N1CCN(C(C)CCN2C(=O)NC3c4ccccc4SC3C2=O)CC1 (stereo not given)	
0.5 nM	COc1ccc(Cl)cc1N1CCN(CCN2C(=O)C3Nc4ccccc4C3N=C2C)CC1 (stereo not given)	
0.05 nM	CCOc1ccccc1N1CCN(CCCCn2ncc(N3CCN(CCOc4ccccc4OC)CC3)c(Cl)c2=O)CC1	
0.1 nM	COc1ccccc1N1CCN(CCN2C(=O)C3Nc4ccccc4C3N(C)C2=O)CC1 (stereo not given)	
0.05 nM	CCOc1ccccc1N1CCN(CCCn2ncc(N3CCN(CCOc4ccccc4OC)CC3)c(Cl)c2=O)CC1	
0.2 nM	O=c1ccc(-n2cnc3ccccc32)nn1CCCCCCCN1CCN(c2ccccc2Cl)CC1	
0.1 nM	COc1ccccc1N1CCN(CCCN2C(=O)C3Nc4ccccc4C3N(C)C2=O)CC1 (stereo not given)	
0.1 nM	COc1ccccc1N1CCN(C(C)CCN2C(=O)C3Oc4ccccc4C3N(C)C2=O)CC1 (stereo not given)	
0.1 nM	COc1ccccc1N1CCN(C(C)CCN2C(=O)NC3c4ccccc4OC3C2=O)CC1 (stereo not given)	
0.1 nM	COc1ccccc1N1CCN(CCCN2C(=O)NC3c4ccccc4OC3C2=O)CC1 (stereo not given)	
0.05 nM	CCOc1ccccc1OCCN1CCN(c2cnn(CCCCN3CCN(c4ccccc4OC)CC3)c(=O)c2Cl)CC1	
0.05 nM	CCOc1ccccc1OCCN1CCN(c2cnn(CCCCCCN3CCN(c4ccccc4OC)CC3)c(=O)c2Cl)CC1	
0.1 nM	COc1ccccc1N1CCN(C(C)CCN2C(=O)NC3c4ccccc4NC3C2=O)CC1 (stereo not given)	
0.1 nM	COc1ccccc1N1CCN(CCCN2C(=O)C3Sc4ccccc4C3N(C)C2=O)CC1 (stereo not given)	
0.05 nM	COc1ccccc1OCCN1CCN(c2cnn(CCCN3CCN(c4ccccc4OC)CC3)c(=O)c2Cl)CC1	
0.05 nM	COc1ccccc1OCCN1CCN(c2cnn(CCCCCCN3CCN(c4ccccc4OC)CC3)c(=O)c2Cl)CC1	
0.05 nM	CCOc1ccccc1N1CCN(CCCCCn2ncc(N3CCN(CCOc4ccccc4OC)CC3)c(Cl)c2=O)CC1	
0.1 nM	COc1ccccc1N1CCN(CCN2C(=O)C3Oc4ccccc4C3N(C)C2=O)CC1 (stereo not given)	
0.1 nM	COc1ccccc1N1CCN(CCCN2C(=O)NC3c4ccccc4N(C)C3C2=O)CC1 (stereo not given)	
0.2 nM	COc1ccccc1N1CCN(CCCn2nc(-n3ccnc3)ccc2=O)CC1	
0.1 nM	COc1ccccc1N1CCN(CCN2C(=O)NC3c4ccccc4N(C)C3C2=O)CC1 (stereo not given)	
0.1 nM	COc1ccccc1N1CCN(CCCN2C(=O)C3C(c4ccccc4N3C)N(C)C2=O)CC1 (stereo not given)	
0.2 nM	COc1ccccc1N1CCN(CCCCCCn2nc(-n3ccc4ccccc43)ccc2=O)CC1	

From ChEMBL document CHEMBL1150404, “Synthesis, alpha 1-adrenoceptor antagonist activity, and SAR study of novel arylpiperazine derivatives of phenytoin” (Bioorg Med Chem, 2008)
